From ChEMBL document CHEMBL5678806, “NMS-P937, an orally available, specific small-molecule polo-like kinase 1 inhibitor with antitumor activity in solid and hematologic malignancies” (Mol Cancer Ther, 2012)

Experiments:
Insulin receptor = Insulin receptor (Homo sapiens, UniProt P06213); experiment: Inhibition of IR (unknown origin) in presence of [gamma-33P]ATP
[1] = target: Tyrosine-protein kinase Lyn (Homo sapiens, UniProt P07948); experiment: Inhibition of LYN (unknown origin) in presence of [gamma-33P]ATP
Chain of Tyrosine-protein kinase Lyn (P07948 whole entry): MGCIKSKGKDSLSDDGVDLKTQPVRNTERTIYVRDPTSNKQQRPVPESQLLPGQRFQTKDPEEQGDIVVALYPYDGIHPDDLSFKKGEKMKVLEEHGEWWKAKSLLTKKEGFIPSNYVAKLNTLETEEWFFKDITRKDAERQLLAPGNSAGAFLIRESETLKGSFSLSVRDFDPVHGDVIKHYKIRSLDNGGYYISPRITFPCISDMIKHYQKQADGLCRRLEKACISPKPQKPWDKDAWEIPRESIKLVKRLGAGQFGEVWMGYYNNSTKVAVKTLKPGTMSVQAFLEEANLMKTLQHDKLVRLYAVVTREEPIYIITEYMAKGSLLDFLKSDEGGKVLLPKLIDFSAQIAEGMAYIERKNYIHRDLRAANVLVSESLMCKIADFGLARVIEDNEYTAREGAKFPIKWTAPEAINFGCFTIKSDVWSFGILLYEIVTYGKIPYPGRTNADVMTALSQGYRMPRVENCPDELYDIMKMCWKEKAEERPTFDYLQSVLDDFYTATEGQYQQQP

[2] = target: Serine/threonine-protein kinase NIM1 (Homo sapiens, UniProt Q8IY84); experiment: Inhibition of NIM1 (unknown origin) in presence of [gamma-33P]ATP
Chain of Serine/threonine-protein kinase NIM1 (Q8IY84 whole entry): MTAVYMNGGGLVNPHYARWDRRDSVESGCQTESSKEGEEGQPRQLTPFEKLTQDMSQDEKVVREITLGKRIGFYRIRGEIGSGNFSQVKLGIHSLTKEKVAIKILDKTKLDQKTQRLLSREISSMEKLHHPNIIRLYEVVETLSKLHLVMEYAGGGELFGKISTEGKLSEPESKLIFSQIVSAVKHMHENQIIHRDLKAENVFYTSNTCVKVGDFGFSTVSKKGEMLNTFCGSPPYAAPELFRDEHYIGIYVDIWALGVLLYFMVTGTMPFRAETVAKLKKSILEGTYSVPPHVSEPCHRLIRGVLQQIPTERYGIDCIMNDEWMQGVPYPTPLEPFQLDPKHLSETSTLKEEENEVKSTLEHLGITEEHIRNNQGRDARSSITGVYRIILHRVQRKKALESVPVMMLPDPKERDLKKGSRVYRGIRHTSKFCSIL

[3] = Inhibition of SULU1 (unknown origin) in presence of [gamma-33P]ATP; parameters: species or system Homo sapiens
[4] = target: Serine/threonine-protein kinase Chk1 (Homo sapiens) (UniProt O14757); experiment: Inhibition of N-terminal GST-tagged full length human CHK1 expressed in Sf21 cells assessed as residual activity at 0.1 uM relative to control
[5] = target: Casein kinase I isoform gamma-3 (Homo sapiens) (UniProt Q9Y6M4); experiment: Inhibition of N-terminal 6His-tagged recombinant human CK1gamma3 (1 to 330 residues) expressed in baculovirus infected Sf21 cells assessed as residual activity at 0.1 uM relative to control
Chain of Casein kinase I isoform gamma-3 (Homo sapiens) (Q9Y6M4 whole entry, looked up, the tested form may be a part, canonical isoform): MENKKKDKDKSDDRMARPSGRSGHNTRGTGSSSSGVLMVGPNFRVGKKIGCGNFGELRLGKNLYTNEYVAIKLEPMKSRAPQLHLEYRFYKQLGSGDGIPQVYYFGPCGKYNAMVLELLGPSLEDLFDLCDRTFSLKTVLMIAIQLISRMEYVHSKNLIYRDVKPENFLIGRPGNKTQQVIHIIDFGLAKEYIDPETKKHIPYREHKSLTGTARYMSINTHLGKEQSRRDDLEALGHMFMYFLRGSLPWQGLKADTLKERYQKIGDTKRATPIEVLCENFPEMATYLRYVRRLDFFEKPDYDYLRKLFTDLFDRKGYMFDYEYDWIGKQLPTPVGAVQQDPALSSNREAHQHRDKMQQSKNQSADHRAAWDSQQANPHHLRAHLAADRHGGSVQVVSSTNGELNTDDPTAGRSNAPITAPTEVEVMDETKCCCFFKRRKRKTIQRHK

[6] = target: Cytoplasmic tyrosine-protein kinase BMX (Homo sapiens) (UniProt P51813); experiment: Inhibition of recombinant human Bmx assessed as residual activity at 1 uM relative to control
Chain of Cytoplasmic tyrosine-protein kinase BMX (Homo sapiens) (P51813 whole entry): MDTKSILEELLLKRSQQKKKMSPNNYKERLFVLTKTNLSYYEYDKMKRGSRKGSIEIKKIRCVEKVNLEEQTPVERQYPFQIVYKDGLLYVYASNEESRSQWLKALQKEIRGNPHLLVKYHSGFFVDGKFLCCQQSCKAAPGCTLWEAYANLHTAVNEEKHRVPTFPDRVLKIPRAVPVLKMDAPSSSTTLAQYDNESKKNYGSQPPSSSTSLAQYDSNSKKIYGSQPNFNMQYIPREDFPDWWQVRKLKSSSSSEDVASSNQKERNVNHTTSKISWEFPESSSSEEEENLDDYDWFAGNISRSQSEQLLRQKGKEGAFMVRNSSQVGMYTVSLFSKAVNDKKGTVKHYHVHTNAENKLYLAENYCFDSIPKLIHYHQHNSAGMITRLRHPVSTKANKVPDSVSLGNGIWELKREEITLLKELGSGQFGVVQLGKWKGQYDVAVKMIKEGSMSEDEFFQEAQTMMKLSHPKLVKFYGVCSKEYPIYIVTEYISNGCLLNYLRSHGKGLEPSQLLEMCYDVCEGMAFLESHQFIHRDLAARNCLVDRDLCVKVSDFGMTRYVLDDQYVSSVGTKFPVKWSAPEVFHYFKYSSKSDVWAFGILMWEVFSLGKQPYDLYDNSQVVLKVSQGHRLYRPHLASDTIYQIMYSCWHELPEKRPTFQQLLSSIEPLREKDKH

[7] = target: Tyrosine-protein kinase BTK (Homo sapiens) (UniProt Q06187); experiment: Inhibition of N-terminal His6-tagged recombinant full-length human BTK expressed in baculovirus infected Sf21 cells assessed as residual activity at 1 uM relative to control
Chain of Tyrosine-protein kinase BTK (Homo sapiens) (Q06187 whole entry, the tested form may be a part, canonical isoform): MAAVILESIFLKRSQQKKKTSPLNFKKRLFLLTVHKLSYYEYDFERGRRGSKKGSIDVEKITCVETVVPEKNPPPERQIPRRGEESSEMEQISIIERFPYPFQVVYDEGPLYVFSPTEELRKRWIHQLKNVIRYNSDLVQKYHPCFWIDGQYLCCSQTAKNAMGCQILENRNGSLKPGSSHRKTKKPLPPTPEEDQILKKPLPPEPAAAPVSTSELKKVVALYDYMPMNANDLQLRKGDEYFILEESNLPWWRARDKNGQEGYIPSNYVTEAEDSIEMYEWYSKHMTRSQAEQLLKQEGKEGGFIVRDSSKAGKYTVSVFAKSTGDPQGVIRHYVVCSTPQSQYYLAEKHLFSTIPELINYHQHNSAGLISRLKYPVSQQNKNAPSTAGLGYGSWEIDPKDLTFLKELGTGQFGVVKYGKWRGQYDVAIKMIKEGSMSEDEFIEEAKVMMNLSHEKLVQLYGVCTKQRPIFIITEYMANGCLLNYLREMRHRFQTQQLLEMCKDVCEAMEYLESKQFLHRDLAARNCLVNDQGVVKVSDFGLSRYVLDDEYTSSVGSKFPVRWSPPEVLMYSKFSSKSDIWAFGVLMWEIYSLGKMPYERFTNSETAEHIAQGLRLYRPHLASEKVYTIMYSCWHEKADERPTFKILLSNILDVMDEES

[8] = target: Casein kinase I isoform gamma-3 (Homo sapiens) (UniProt Q9Y6M4); experiment: Inhibition of N-terminal 6His-tagged recombinant human CK1gamma3 (1 to 330 residues) expressed in baculovirus infected Sf21 cells assessed as residual activity at 1 uM relative to control
[9] = target: Ephrin type-B receptor 1 (Homo sapiens) (UniProt P54762); experiment: Inhibition of N-terminal 6His-tagged recombinant human EphB1 (564 to end residues) expressed in baculovirus infected Sf21 cells assessed as residual activity at 1 uM relative to control
Chain of Ephrin type-B receptor 1 (Homo sapiens) (P54762 whole entry): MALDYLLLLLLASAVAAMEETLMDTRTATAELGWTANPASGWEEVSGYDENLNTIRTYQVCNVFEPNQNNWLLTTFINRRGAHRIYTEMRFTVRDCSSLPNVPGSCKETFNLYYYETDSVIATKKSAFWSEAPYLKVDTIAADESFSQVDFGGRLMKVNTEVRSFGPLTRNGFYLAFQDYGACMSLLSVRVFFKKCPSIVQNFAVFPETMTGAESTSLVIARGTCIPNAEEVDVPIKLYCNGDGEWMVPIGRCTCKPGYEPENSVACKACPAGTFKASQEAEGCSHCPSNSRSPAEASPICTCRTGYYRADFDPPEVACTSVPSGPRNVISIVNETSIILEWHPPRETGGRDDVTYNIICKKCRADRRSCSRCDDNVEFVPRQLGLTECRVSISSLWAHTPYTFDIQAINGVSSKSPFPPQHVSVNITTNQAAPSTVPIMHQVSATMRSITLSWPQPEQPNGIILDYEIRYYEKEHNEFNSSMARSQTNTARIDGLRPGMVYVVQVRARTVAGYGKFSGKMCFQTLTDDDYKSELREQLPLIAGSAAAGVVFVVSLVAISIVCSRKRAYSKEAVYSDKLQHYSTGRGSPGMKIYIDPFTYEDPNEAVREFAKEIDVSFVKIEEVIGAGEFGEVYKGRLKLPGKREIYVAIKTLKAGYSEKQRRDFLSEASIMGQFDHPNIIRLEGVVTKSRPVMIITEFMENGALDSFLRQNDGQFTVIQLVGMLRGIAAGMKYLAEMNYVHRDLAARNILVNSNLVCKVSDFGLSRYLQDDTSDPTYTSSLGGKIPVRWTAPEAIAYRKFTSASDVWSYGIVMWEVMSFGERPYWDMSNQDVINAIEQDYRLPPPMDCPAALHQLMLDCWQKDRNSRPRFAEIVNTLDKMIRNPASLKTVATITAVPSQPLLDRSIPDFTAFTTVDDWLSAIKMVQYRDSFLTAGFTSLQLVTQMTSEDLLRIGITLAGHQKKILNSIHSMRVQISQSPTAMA

[10] = target: Tyrosine-protein kinase Fgr (Homo sapiens) (UniProt P09769); experiment: Inhibition of N-terminal His6-tagged recombinant human Fgr (2 to end residues) expressed in baculovirus infected Sf21 cells assessed as residual activity at 1 uM relative to control
[11] = target: Homeodomain-interacting protein kinase 2 (Homo sapiens) (UniProt Q9H2X6); experiment: Inhibition of N-terminal His6-tagged recombinant human HIPK2 (165 to 564 residues) expressed in baculovirus infected Sf21 cells assessed as residual activity at 1 uM relative to control
[12] = target: Serine/threonine-protein kinase D1 (Homo sapiens) (UniProt Q15139); experiment: Inhibition of N-terminal His6-tagged recombinant full-length human PKCmu expressed in Sf21 cells assessed as residual activity at 1 uM relative to control
Chain of Serine/threonine-protein kinase D1 (Homo sapiens) (Q15139 whole entry): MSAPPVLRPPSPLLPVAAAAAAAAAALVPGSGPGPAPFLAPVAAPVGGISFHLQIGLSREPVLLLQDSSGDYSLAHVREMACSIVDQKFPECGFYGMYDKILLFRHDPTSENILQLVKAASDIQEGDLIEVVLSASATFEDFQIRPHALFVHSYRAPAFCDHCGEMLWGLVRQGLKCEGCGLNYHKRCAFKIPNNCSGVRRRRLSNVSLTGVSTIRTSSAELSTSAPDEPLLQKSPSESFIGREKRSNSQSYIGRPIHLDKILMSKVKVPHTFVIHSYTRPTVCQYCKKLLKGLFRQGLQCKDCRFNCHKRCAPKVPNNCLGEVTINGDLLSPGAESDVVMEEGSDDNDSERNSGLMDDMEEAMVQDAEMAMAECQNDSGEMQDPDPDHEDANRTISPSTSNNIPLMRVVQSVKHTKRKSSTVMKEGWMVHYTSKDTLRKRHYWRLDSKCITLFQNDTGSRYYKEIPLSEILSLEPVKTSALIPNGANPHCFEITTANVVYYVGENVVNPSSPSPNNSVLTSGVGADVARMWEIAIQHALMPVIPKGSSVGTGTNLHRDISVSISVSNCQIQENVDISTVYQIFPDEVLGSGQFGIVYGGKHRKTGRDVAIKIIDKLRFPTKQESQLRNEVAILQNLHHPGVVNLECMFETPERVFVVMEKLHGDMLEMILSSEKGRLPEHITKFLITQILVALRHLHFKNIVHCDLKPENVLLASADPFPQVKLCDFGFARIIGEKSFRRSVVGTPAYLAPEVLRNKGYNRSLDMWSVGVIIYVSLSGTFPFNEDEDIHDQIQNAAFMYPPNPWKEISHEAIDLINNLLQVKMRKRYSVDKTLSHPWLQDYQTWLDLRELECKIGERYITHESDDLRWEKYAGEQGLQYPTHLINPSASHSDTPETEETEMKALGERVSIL

[13] = target: Serine/threonine-protein kinase TBK1 (Homo sapiens) (UniProt Q9UHD2); experiment: Inhibition of N-terminal His6-tagged recombinant full-length human TBK1 expressed in baculovirus infected Sf21 cells assessed as residual activity at 1 uM relative to control
U-118-MG = experiment: Antiproliferative activity against human U-118-MG cells assessed as inhibition of cell growth incubated for 72 hrs by cell-titer glo assay; format: functional, cell-based
[14] = Antiproliferative activity against human COLO 206F cells assessed as inhibition of cell growth incubated for 72 hrs by cell-titer glo assay; format: functional, cell-based
In short: (§1)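 Cells seeded 10,000–30,000/cm² (adherent) or 100,000/mL (suspension) in medium with 10% fetal calf serum; after 24 h treated in duplicate with serial dilutions for 72 h. Viable cells read by CellTiter-Glo luminescence; IC50 from sigmoidal fit; at least two independent experiments.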

SW480 = experiment: Antiproliferative activity against human SW480 cells assessed as inhibition of cell growth incubated for 72 hrs by cell-titer glo assay; format: functional, cell-based; details: SW480, 72 h
UO-31 = experiment: Antiproliferative activity against human UO-31 cells assessed as inhibition of cell growth incubated for 72 hrs by cell-titer glo assay; format: functional, cell-based; details: UO-31, 72 h
NCI-H460 = experiment: Antiproliferative activity against human NCI-H460 cells assessed as inhibition of cell growth incubated for 72 hrs by cell-titer glo assay; format: functional, cell-based; details: NCI-H460, 72 h
In short: (§2)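 Cells from ATCC or ECACC, kept in supplier-recommended medium with 1% penicillin-streptomycin at 37°C, 5% CO₂. Seeded at 10,000–30,000/cm² (adherent) or 100,000/mL (nonadherent) in medium with 10% fetal calf serum. Dosed after 24 h in duplicate with serial dilutions. Viable cells read by CellTiter-Glo 72 h later. IC50 from sigmoidal fit. At least two independent experiments.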

NCI-H1993 = experiment: Antiproliferative activity against human NCI-H1993 cells assessed as inhibition of cell growth incubated for 72 hrs by cell-titer glo assay; format: functional, cell-based; details: NCI-H1993, 72 h; in short: as §2
[15] = Antiproliferative activity against human LUDLU-1 cells assessed as inhibition of cell growth incubated for 72 hrs by cell-titer glo assay; format: functional, cell-based; details: LUDLU-1, 72 h
In short: (§3)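 Cells seeded at 10,000–30,000/cm² (adherent) or 100,000/mL (nonadherent) in medium with 10% fetal calf serum; after 24 h, treated in duplicate with serial dilutions for 72 h. Viable cell number read by CellTiter-Glo luminescence; IC50 from sigmoidal fit; at least two independent experiments.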

[16] = Antiproliferative activity against human NCI-H2110 cells assessed as inhibition of cell growth incubated for 72 hrs by cell-titer glo assay; format: functional, cell-based; details: NCI-H2110, 72 h; in short: as §2
NCI-H82 = experiment: Antiproliferative activity against human NCI-H82 cells assessed as inhibition of cell growth incubated for 72 hrs by cell-titer glo assay; format: functional, cell-based; details: NCI-H82, 72 h; in short: as §2
OVCAR-3 = experiment: Antiproliferative activity against human OVCAR-3 cells assessed as inhibition of cell growth incubated for 72 hrs by cell-titer glo assay; format: functional, cell-based; details: OVCAR-3, 72 h; in short: as §2
MeWo = experiment: Antiproliferative activity against human MeWo cells assessed as inhibition of cell growth incubated for 72 hrs by cell-titer glo assay; format: functional, cell-based; in short: as §2
L-363 = experiment: Antiproliferative activity against human L-363 cells assessed as inhibition of cell growth incubated for 72 hrs by cell-titer glo assay; format: functional, cell-based; details: L-363, 72 h; in short: as §3
[17] = Antiproliferative activity against human GM03798 cells assessed as inhibition of cell growth incubated for 72 hrs by cell-titer glo assay; format: functional, cell-based; details: GM03798, 72 h; in short: as §1
NHDF = experiment: Induction of DNA damage in human NHDF cells assessed as H2AX phosphorylation at 0.5 to 1 uM incubated for 8 hrs by Western blotting analysis; format: toxicity, cell-based; details: dose 0.5-1 µM
[18] = Half-life in Sprague-Dawley rat at 10 mg/kg, iv by LC-MS analysis; format: ADME, organism-based; details: in vivo
[19] = Half-life in male cynomolgus monkey at 5 mg/kg, iv by LC-MS analysis; format: ADME, organism-based, Macaca fascicularis; details: in vivo
[20] = Antitumor activity against human Acute myeloid leukemic cell xenografted in nu/nu mouse assessed as increase in median survival time at 120 mg/kg, po administered for 2 days and measured after 10 days (reference value: 34 days); format: functional, Leukemia cell; details: time 2 day

## CN1CCN(c2ccc(OC(F)(F)F)c(Nc3ncc4c(n3)-c3c(c(C(N)=O)nn3CCO)CC4)c2)CC1 [ONVANSERTIB]
Insulin receptor
  IC50: > 10 µM
[1]
  IC50: > 10 µM
[2]
  IC50: > 10 µM
[3]
  IC50: > 10 µM
[4]
  Activity: 113%
[5]
  Activity: 96%
[6]
  Activity: 85%
[7]
  Activity: 84%
[8]
  Activity: 39%
[9]
  Activity: 75%
[10]
  Activity: 85%
[11]
  Activity: 96%
[12]
  Activity: 85%
[13]
  Activity: 96%
U-118-MG
  IC50: 220 nM
[14]
  IC50: 93 nM
SW480
  IC50: 618 nM
UO-31
  IC50: 1130 nM
NCI-H460
  IC50: 109 nM
NCI-H1993
  IC50: 287 nM
[15]
  IC50: 32 nM
[16]
  IC50: 68 nM
NCI-H82
  IC50: 16 nM
OVCAR-3
  IC50: 41 nM
MeWo
  IC50: 237 nM
L-363
  IC50: 37 nM
[17]
  IC50: 55 nM
NHDF
  Activity: Toxic
[18]
  half-life: 162 min
[19]
  half-life: 300 min
[20]
  Time: 50 days
